# Measurements: publication PMC6923798 (Bioorganic chemistry, 2018)
# Where two headings read alike, the source gives them in different places.
# Experiments:
# [1] = system: STAT3; experiment: STAT3 activation assay; format: cell-based, human; settings: K-562 cells, 10 μM, 24 h, nuclear extracts
# How it was run: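 K562 cells seeded overnight in 10 cm plates, then given vehicle, test compound (10 μM) or WP1066 (positive control) for 24 h. Nuclear fractions extracted by kit. STAT3 activation measured in nuclear extracts by TransAM STAT3 ELISA per manufacturer. Mean ± SD of three independent experiments, each in triplicate.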
# [2] = molecular target: c-Src (Homo sapiens, UniProt P12931); experiment: Src kinase assay; format: biochemical
# [3] = system: KG-1a; experiment: MTT anti-proliferative assay; format: cell-based, human; settings: read-out: IC50 ± SD, KG-1a
# [4] = system: Jurkat; experiment: MTT anti-proliferative assay; format: cell-based, human; settings: read-out: IC50 ± SD, Jurkat
# [5] = system: K-562; experiment: MTT anti-proliferative assay; format: cell-based, human; settings: read-out: IC50 ± SD, K-562
# [6] = system: full NCI panel of 60 cell lines; experiment: NCI in vitro one dose anticancer assay; format: cell-based, human; settings: 48 h; for inhibition at 10 µM: Homo sapiens, 60 cell, read-out: Mean growth inhibition %
# How it was run: (§1)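 NCI protocol. Test compound added once at 10−5 M to ~60 human tumour lines from nine subpanels. Incubated 48 h at 37 °C, 5% CO2, 95% air, 100% relative humidity. Endpoint by sulforhodamine B protein staining with spectrophotometric absorbance. Growth of treated cells reported as percent of untreated cells.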
# [7] = molecular target: EGFR (Homo sapiens, UniProt P00533); experiment: EGFR kinase assay; format: biochemical
# [8] = system: K-562 cell line; experiment: NCI in vitro one dose anticancer assay; format: cell-based; settings: Homo sapiens, K562, 48 h, read-out: % growth inhibition
# How it was run: as §1
# [9] = system: SR cell line; experiment: NCI in vitro one dose anticancer assay; format: cell-based; settings: Homo sapiens, 48 h, read-out: % growth inhibition
# How it was run: as §1
# [10] = system: IL-6; experiment: IL-6 ELISA in K-562 cells; format: cell-based, human; settings: Homo sapiens, K562, 24 h, read-out: IL-6 protein levels (% of control)
# How it was run: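 K-562 cells exposed 24 h to vehicle (DMSO), test compound at 10 μM or dexamethasone (positive control). IL-6 secreted into cell-free supernatant quantified by human IL-6 ELISA kit. Expressed as % of vehicle control, mean ± SD of three independent experiments, each in triplicate. Time course: in 12-well plates, medium changed when compound (10 μM) added, and media sampled at 0, 1, 4, 8, 12, 24, 48 h.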
# [11] = system: MOLT-4 cell line; experiment: NCI in vitro one dose anticancer assay; format: cell-based; settings: Homo sapiens, MOLT-4, 48 h, read-out: % growth inhibition
# How it was run: as §1
# [12] = system: RPMI-8226 cell line; experiment: NCI in vitro one dose anticancer assay; format: cell-based; settings: Homo sapiens, RPMI-8226, 48 h, read-out: % growth inhibition
# How it was run: as §1
# Chain of c-Src (P12931 whole entry): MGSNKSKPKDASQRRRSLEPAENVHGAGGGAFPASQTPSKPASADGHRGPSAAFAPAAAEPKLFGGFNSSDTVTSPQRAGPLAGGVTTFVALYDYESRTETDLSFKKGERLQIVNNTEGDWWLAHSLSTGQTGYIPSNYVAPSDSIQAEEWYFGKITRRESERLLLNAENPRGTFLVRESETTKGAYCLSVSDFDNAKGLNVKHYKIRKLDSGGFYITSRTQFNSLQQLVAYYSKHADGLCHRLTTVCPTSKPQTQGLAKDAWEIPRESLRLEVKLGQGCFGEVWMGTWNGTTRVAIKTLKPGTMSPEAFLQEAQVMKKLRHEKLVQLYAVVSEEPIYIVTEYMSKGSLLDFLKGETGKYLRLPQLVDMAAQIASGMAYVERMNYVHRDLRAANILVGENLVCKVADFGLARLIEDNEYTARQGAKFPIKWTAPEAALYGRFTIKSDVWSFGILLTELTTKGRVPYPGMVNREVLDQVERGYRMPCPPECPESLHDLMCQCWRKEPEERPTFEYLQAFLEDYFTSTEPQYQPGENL
# Chain of EGFR (P00533 25-1210): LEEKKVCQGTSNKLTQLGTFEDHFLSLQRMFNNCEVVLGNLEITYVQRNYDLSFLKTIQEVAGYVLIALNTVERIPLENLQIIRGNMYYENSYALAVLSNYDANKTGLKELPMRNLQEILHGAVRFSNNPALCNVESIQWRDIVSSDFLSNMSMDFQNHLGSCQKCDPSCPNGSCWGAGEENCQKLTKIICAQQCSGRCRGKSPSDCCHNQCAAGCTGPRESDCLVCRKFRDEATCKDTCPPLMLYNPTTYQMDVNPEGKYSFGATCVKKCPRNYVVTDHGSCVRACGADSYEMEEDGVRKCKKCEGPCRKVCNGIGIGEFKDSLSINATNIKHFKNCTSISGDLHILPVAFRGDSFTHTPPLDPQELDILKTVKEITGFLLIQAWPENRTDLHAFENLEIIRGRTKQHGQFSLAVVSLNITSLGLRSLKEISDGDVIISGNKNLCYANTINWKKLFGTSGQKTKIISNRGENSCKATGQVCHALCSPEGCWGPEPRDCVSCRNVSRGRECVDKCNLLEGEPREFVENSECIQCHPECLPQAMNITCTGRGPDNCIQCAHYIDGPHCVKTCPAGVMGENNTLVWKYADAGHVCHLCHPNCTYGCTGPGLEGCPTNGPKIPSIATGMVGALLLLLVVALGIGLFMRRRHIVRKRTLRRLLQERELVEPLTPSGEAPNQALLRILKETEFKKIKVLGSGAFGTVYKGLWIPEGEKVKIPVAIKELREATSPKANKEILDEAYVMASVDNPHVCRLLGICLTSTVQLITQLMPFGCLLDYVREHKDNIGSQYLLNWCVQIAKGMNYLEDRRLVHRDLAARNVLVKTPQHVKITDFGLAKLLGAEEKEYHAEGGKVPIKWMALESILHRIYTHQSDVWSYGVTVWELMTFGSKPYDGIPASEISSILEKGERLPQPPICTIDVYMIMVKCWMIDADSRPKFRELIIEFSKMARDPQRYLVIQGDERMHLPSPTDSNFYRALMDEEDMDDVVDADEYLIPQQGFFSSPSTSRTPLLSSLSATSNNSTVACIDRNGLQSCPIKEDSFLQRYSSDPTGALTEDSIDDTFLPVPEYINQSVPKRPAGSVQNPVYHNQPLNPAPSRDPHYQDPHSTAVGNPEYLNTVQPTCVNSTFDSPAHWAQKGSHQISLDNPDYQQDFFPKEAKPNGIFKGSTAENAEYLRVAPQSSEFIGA
"IC50 ([2]; read-out: Src (IC50 μM), PGT substrate, ATP 50 μM)","IC50 ([4]; MTT, 24 h treatment)","IC50 ([5]; MTT, 24 h treatment)","IC50 ([7]; read-out: EGFR (IC50 μM), PGT substrate, ATP 50 μM)",IC50 [2],"IC50 ([4]; Homo sapiens, Jurkat, 24 h)","IC50 ([5]; Homo sapiens, K562, 24 h)",IC50 [7],SMILES,inhibition of STAT3 activation [1],"IC50 ([3]; MTT, 24 h treatment)","Mean growth inhibition % ([6]; 10 μM, SRB, mean over NCI 60 cell line panel)","IC50 ([3]; Homo sapiens, KG-1a, 24 h)",inhibition at 10 µM [8],inhibition at 10 µM [6],inhibition at 10 µM [9],activity at 10 µM [10],inhibition at 10 µM [11],inhibition at 10 µM [12]
4.5 ± 1.2 µM,8.47 ± 1.03 µM,7.21 ± 0.35 µM,1.23 ± 0.25 µM,–,–,–,–,"O=C(CSc1nnc(-c2ccccc2)o1)Nc1ccc(C(=O)C=Cc2ccccc2)cc1 [Compound 8a, N-(4-(3-Phenyl)acryloyl)phenyl-2-((5-phenyl-1,3,4-oxadiazol-2-yl)thio)-acetamide]",most effective,8.85 ± 0.22 µM,37.77%,–,–,–,–,–,–,–
–,–,–,–,6.24 ± 0.86 µM,13.15 ± 0.08 µM,10.2 ± 0.94 µM,2.35 ± 0.95 µM,"COc1ccc(-c2nnc(SCC(=O)Nc3ccc(C(=O)C=Cc4cc(OC)c(OC)c(OC)c4)cc3)o2)cc1 [Compound 8n, 2-(5-(4-Methoxyphenyl)-1,3,4-oxadiazol-2-ylthio)-N-(4-(3-(3,4,5-tri-methoxyphenyl)acryloyl)phenyl)acetamide]",most effective,–,–,16 ± 0.96 µM,35.8 to 152%,27.3%,32.9 to 160%,20 to 23%,–,–
–,–,–,–,13.7 ± 0.89 µM,17.2 ± 0.79 µM,16.1 ± 1.08 µM,13.3 ± 0.65 µM,"COc1ccc(-c2nnc(SCC(=O)Nc3ccc(C(=O)C=Cc4ccc(Cl)cc4)cc3)o2)cc1OC [Compound 8p, N-(4-(3-(4-chlorophenyl)acryloyl)phenyl)-2-((5-(3,4-dimethoxyphenyl)-1,3,4-oxadiazol-2-yl)thio)acetamide]",moderate activities,–,–,22.5 ± 1.07 µM,–,28.2%,32.9 to 160%,30 to 75%,31.9 to 108%,31.3 to 144%
–,–,–,–,15.3 ± 1.25 µM,25.1 ± 0.45 µM,15.1 ± 0.25 µM,12.3 ± 0.8 µM,"COc1ccc(-c2nnc(SCC(=O)Nc3ccc(C(=O)C=Cc4cc(OC)c(OC)c(OC)c4)cc3)o2)cc1OC [Compound 8s, 2-((5-(3,4-Dimethoxyphenyl)-1,3,4-oxadiazol-2-yl)thio)-N-(4-(3-(3,4,5-trimethoxyphenyl)acryloyl)phenyl)acetamide]",moderate activities,–,–,32.1 ± 0.64 µM,35.8 to 152%,–,32.9 to 160%,30 to 75%,–,31.3 to 144%
